In brackets after ≈: the same amount, converted by molar mass. Activity calls are given as the source filed them. No cut-off for these calls is given here.
Assays:
[1] = Binding affinity to Mycobacterium abscessus N-terminal His-tagged 3C protease linked full length tRNA (m1-G37) methyltransferase expressed in Escherichia coli BL21(DE3) by isothermal titration calorimetry; design: species or system Mycobacteroides abscessus
Outline: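 ITC at 25 °C. TrmD (33 or 100 μM in cell) was dialysed overnight at 4 °C into 50 mM HEPES pH 7.5, 500 mM NaCl, 5% glycerol, with final DMSO 2–10%. Ligand:protein was 10–20:1. A 0.2 μL injection was discarded, followed by 19×2 or 39×1 μL injections at 60–150 s spacing. No-protein blanks were subtracted. Data were fitted to a one-site model (N fixed at 1 for weak binders). Mostly n = 1 with fit error; SD when n > 1.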

[2] = system: Mycobacteroides abscessus; assay: Binding affinity to Mycobacterium abscessus N-terminal His-tagged 3C protease linked full length tRNA (m1-G37) methyltransferase expressed in Escherichia coli BL21(DE3) assessed as change in melting temperature at 100 uM by SYPRO Orange dye based DSF assay
Outline: (§1)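 DSF with 10 μM Mab TrmD (His-tag cleaved) in 50 mM HEPES pH 7.5, 500 mM NaCl, 5x SYPRO Orange. Final DMSO was 5%, either as ligand stock or as DMSO alone. Samples were ramped from 25 to 95 °C in 0.5 °C steps of 30 s. ΔTm was taken relative to the DMSO control.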

[3] = Antimycobacterial activity against Mycobacterium abscessus subsp. abscessus ATCC 19977 by CLSI M07-A9 protocol based method; format: functional; conditions: Mycobacteroides abscessus
[4] = system: Mycobacteroides abscessus; assay: Binding affinity to Mycobacterium abscessus N-terminal His-tagged 3C protease linked full length tRNA (m1-G37) methyltransferase expressed in Escherichia coli BL21(DE3) assessed as change in melting temperature at 5 mM by SYPRO Orange dye based DSF assay; outline: as §1
[5] = system: Mycobacterium tuberculosis; assay: Antimycobacterial activity against Mycobacterium tuberculosis H37Rv incubated for 2 weeks in presence of 7H9/DPPC medium; format: functional; conditions: 336 h
[6] = system: Mycobacterium tuberculosis; assay: Antimycobacterial activity against Mycobacterium tuberculosis H37Rv incubated for 2 weeks in presence of GAST-Fe medium; format: functional; conditions: 336 h
[7] = system: Mycobacterium tuberculosis; assay: Antimycobacterial activity against Mycobacterium tuberculosis H37Rv incubated for 2 weeks in presence of 7H9/glucose medium; format: functional; conditions: 336 h
[8] = system: Mycobacterium tuberculosis; assay: Antimycobacterial activity against Mycobacterium tuberculosis H37Rv incubated for 2 weeks in presence of 7H9/ADC medium; format: functional; conditions: 336 h
[9] = system: Mycobacteroides abscessus; assay: Binding affinity to Mycobacterium abscessus N-terminal His-tagged 3C protease linked full length tRNA (m1-G37) methyltransferase expressed in Escherichia coli BL21(DE3) after 15 mins by mass Spectrometry
Outline: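 Native nanoESI-MS. His-tag was removed with 3C protease before IMAC and gel filtration. TrmD was exchanged into 200 mM ammonium acetate pH 7.0. Protein (20 μM in titration) was equilibrated at room temperature for at least 15 min alone or with ligand (12.5–100 μM; 100 μM for screening) in 5% DMSO. Read-out was ligand occupancy (singly or doubly bound) of the 13+ and 14+ charge states.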

[10] = system: Mycobacteroides abscessus; assay: Binding affinity to Mycobacterium abscessus N-terminal His-tagged 3C protease linked full length tRNA (m1-G37) methyltransferase expressed in Escherichia coli BL21(DE3) by reverse isothermal titration calorimetry
Outline: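 Reverse ITC at 25 °C. 420 μM TrmD was injected into 35 μM ligand in the cell. Buffer was 50 mM HEPES pH 7.5, 500 mM NaCl, 5% glycerol with DMSO; blank titrations were subtracted. Data were fitted to a one-site binding model, otherwise as for forward titrations.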

Structure (SMILES): COc1cc(COC(=O)c2cn[nH]c2)cc(N2CCCC2)c1
- Kd [1]: 10 µM
- ΔTm [2]: 3 °C

Structure (SMILES): NC(=O)c1ccccc1Cn1ccc2ccc(-c3cc(N)n[nH]3)cc21
- ΔTm [2]: 1.4 °C

Structure (SMILES): N#Cc1c(N)n[nH]c1-c1ccc2ccn(Cc3ccnc4ccccc34)c2c1
- ΔTm [2]: 10.3 °C

Structure (SMILES): N#Cc1c(N)n[nH]c1-c1ccc2ccn(Cc3ccc(CN4CCCC4)cn3)c2c1
- MIC [3]: 50 µM (≈ 19.9 µg/mL)
- Kd [1]: 92 µM
- ΔTm [2]: 12 °C

Structure (SMILES): N#Cc1c(N)n[nH]c1-c1ccc2ccn(Cc3ccc(O)nc3)c2c1
- Kd [1]: 1.3 µM
- ΔTm [2]: 8.3 °C

Structure (SMILES): COc1cccc(-c2cc(N)n[nH]2)c1
- ΔTm [4]: -0.5 °C

Structure (SMILES): Nc1cc(-c2ccc3cc[nH]c3c2)[nH]n1
- Kd [1]: 110 µM
- ΔTm [2]: 1.1 °C
- ΔTm [4]: 4.8 °C

Structure (SMILES): CCOC(=O)c1cn[nH]c1
- Kd [1]: 89 µM
- ΔTm [2]: 0.4 °C
- ΔTm [4]: 4 °C

Structure (SMILES): Cc1ccc(-c2cc(N)[nH]n2)cc1
- ΔTm [4]: 1.4 °C

Structure (SMILES): CC(C)N1CCN(Cc2ccc(Cn3ccc4ccc(-c5[nH]nc(N)c5C#N)cc43)cc2)CC1
- MIC [5]: 1.6 µM
- MIC [3]: 50 µM (≈ 22.7 µg/mL)
- MIC [6]: 6.3 µM
- ΔTm [2]: 11.9 °C
- MIC [7]: 2.3 µM
- MIC [8]: 12.5 µM

Structure (SMILES): N#Cc1c(N)n[nH]c1-c1ccc2ccn(Cc3ccc(CN4CCOCC4)cc3)c2c1
- MIC [5]: 50 µM
- MIC [3]: 50 µM (≈ 20.6 µg/mL)
- MIC [6]: 50 µM
- ΔTm [2]: 12.6 °C
- MIC [7]: 100 µM
- MIC [8]: > 100 µM

Structure (SMILES): N#Cc1c(N)n[nH]c1-c1ccc2ccn(Cc3ccc(CN4CCCC4)cc3)c2c1
- MIC [5]: 12.5 µM
- MIC [3]: 50 µM (≈ 19.8 µg/mL)
- Kd [1]: 27 µM
- Activity [9]: Active
- ΔTm [2]: 12.9 °C
- MIC [7]: 25 µM
- MIC [8]: > 100 µM

Structure (SMILES): N#Cc1c(N)n[nH]c1-c1ccc2ccn(Cc3ccc(CN4CCCCC4)cc3)c2c1
- MIC [3]: 50 µM (≈ 20.5 µg/mL)
- MIC [6]: 50 µM
- ΔTm [2]: 12.6 °C
- MIC [7]: 25 µM
- MIC [8]: 100 µM

Structure (SMILES): Nc1cc(-c2ccc3ccn(Cc4ccccn4)c3c2)[nH]n1
- Kd [1]: 12 µM
- ΔTm [2]: 3.1 °C

Structure (SMILES): O=C(OCc1cccc(OCc2ccccn2)c1)c1cn[nH]c1
- ΔTm [2]: 2.5 °C

Structure (SMILES): N#Cc1c(N)n[nH]c1-c1ccc2ccn(Cc3ccccc3)c2c1
- Activity [9]: Active
- ΔTm [2]: 10.1 °C

Structure (SMILES): COC(=O)COc1cccc(COC(=O)c2cn[nH]c2)c1
- Kd [1]: 10 µM
- ΔTm [2]: 2.6 °C

Structure (SMILES): Cc1c(N)n[nH]c1-c1ccc2ccn(Cc3ccc(CN4CCCC4)cc3)c2c1
- ΔTm [2]: 6.1 °C

Structure (SMILES): COc1cccc(Cn2ccc3ccc(-c4cc(N)n[nH]4)cc32)c1
- Kd [1]: 13 µM
- ΔTm [2]: 4.6 °C

Structure (SMILES): N#Cc1c(N)n[nH]c1-c1ccc2ccn(Cc3ccncc3)c2c1
- MIC [3]: 50 µM (≈ 15.7 µg/mL)
- Kd [1]: 0.12 µM
- MIC [6]: 50 µM
- ΔTm [2]: 11.5 °C
- MIC [8]: > 100 µM

Structure (SMILES): N#Cc1cccc(COC(=O)c2cn[nH]c2)c1
- Kd [1]: 30 µM
- ΔTm [2]: 2.8 °C

Structure (SMILES): Nc1cc(-c2ccc3ccn(Cc4ccc(CN5CCCC5)cc4)c3c2)[nH]n1
- MIC [5]: 6.3 µM
- MIC [3]: 50 µM (≈ 18.6 µg/mL)
- Kd [1]: 490 µM
- MIC [6]: 25 µM
- ΔTm [2]: 7 °C
- MIC [7]: 12.5 µM
- MIC [8]: 100 µM

Structure (SMILES): CCNC(=O)c1cn[nH]c1
- ΔTm [4]: 0.4 °C

Structure (SMILES): N#Cc1c(N)n[nH]c1-c1ccc2ccn(Cc3ccccn3)c2c1
- Kd [1]: 0.5 µM
- ΔTm [2]: 8.3 °C

Structure (SMILES): N#Cc1c(N)n[nH]c1-c1ccc2c(Cl)cn(Cc3cccnc3)c2c1
- Kd [1]: 8.5 µM
- ΔTm [2]: 5.8 °C

Structure (SMILES): Nc1cc(-c2ccccc2)n[nH]1
- ΔTm [4]: 1.5 °C

Structure (SMILES): COC(=O)c1ccc(COC(=O)c2cn[nH]c2)cc1
- ΔTm [2]: 0.9 °C

Structure (SMILES): N#Cc1c(N)n[nH]c1-c1ccc2ccn(Cc3cccnc3)c2c1
- Kd [1]: 0.18 µM
- ΔTm [2]: 10.5 °C

Structure (SMILES): CCOc1cccc(COC(=O)c2cn[nH]c2)c1
- Kd [1]: 11 µM
- ΔTm [2]: 3.1 °C

Structure (SMILES): N#Cc1c(N)n[nH]c1-c1ccc2cc[nH]c2c1
- Kd [1]: 5 µM
- ΔTm [2]: 4.4 °C

Structure (SMILES): N#Cc1ccccc1Cn1ccc2ccc(-c3cc(N)n[nH]3)cc21
- Kd [1]: 12 µM
- ΔTm [2]: 4.4 °C

Structure (SMILES): OB(O)c1ccc2[nH]ccc2c1
- ΔTm [4]: 1.3 °C

Structure (SMILES): OB(O)c1ccc2cc[nH]c2c1
- Kd [1]: 260 µM
- ΔTm [4]: 4 °C

Structure (SMILES): COc1cc(COC(=O)c2cn[nH]c2)cc(-c2cccnc2)c1
- Kd [1]: 6.7 µM
- ΔTm [2]: 3.8 °C

Structure (SMILES): COc1ccc(-c2cc(N)[nH]n2)cc1
- Kd [1]: 170 µM
- ΔTm [4]: 3 °C

Structure (SMILES): COc1cc(COC(=O)c2cn[nH]c2)cc(Cc2cccnc2)c1
- Kd [1]: 12 µM
- ΔTm [2]: 3 °C

Structure (SMILES): Nc1cc(-c2ccc3ccn(Cc4ccc(CN5CCCCC5)cc4)c3c2)[nH]n1
- MIC [5]: 12.5 µM
- MIC [3]: 50 µM (≈ 19.3 µg/mL)
- MIC [6]: 50 µM
- ΔTm [2]: 7.2 °C
- MIC [7]: 25 µM
- MIC [8]: > 100 µM

Structure (SMILES): O=C(OCc1cccc(OCCc2ccccc2)c1)c1cn[nH]c1
- ΔTm [2]: 3 °C

Structure (SMILES): N#Cc1c(N)n[nH]c1-c1ccc2ccn(Cc3cccnc3O)c2c1
- Kd [1]: 3.2 µM
- ΔTm [2]: 5.5 °C

Structure (SMILES): O=C(O)c1ccc2cc[nH]c2c1
- ΔTm [4]: -0.6 °C

Structure (SMILES): O=C(OCc1ccc([N+](=O)[O-])cc1)c1cn[nH]c1
- ΔTm [2]: 0.4 °C

Structure (SMILES): CN1CCN(Cc2ccc(Cn3ccc4ccc(-c5[nH]nc(N)c5C#N)cc43)cc2)CC1
- MIC [5]: 6.3 µM
- MIC [3]: 50 µM (≈ 21.3 µg/mL)
- Kd [1]: 73 µM
- MIC [6]: 25 µM
- ΔTm [2]: 12 °C
- MIC [7]: 12.5 µM

Structure (SMILES): O=C(OCc1ccccc1)c1cn[nH]c1
- Kd [1]: 33 µM
- ΔTm [2]: 3.1 °C

Structure (SMILES): CCOC(=O)c1cnn(CC#Cc2cc(COC(=O)c3cn[nH]c3)cc(OC)c2)c1
- Kd [1]: 4.6 µM
- ΔTm [2]: 9.6 °C

Structure (SMILES): COc1ccc(Cn2ccc3ccc(-c4cc(N)n[nH]4)cc32)cc1
- Kd [1]: 59 µM
- ΔTm [2]: 3.4 °C

Structure (SMILES): CN1CCCCC1Cn1ccc2ccc(-c3[nH]nc(N)c3C#N)cc21 (racemic)
- Kd [1]: 0.59 µM
- ΔTm [2]: 8.8 °C

Structure (SMILES): COc1cccc(COC(=O)c2cn[nH]c2)c1
- Kd [1]: 14 µM
- ΔTm [2]: 3.5 °C

Structure (SMILES): Nc1cc(-c2ccc3ccn(Cc4ccccc4)c3c2)[nH]n1
- Kd [1]: 19 µM
- Activity [9]: Active
- ΔTm [2]: 3.4 °C

Structure (SMILES): CN1CCCC(Cn2ccc3ccc(-c4[nH]nc(N)c4C#N)cc32)C1 (racemic)
- Kd [1]: 0.36 µM
- ΔTm [2]: 10.9 °C
- Activity [10]: Active
